Residues, ends and D or L forms follow the SMILES beside them. *: point of attachment. Cbz = O=C(OCc1ccccc1)*
Assays:
Type in all cases: functional
Rattus norvegicus [1] = assay: Ability (% reversal in rats) to reverse electroconvulsive shock-induced amnesia in rodents at a dose of 0.0010 (mg/kg) (following i.m. administration)
Procedure, shortened: (§1)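 Passive avoidance (step-through, lighted vs darkened compartment). […], ECS (20 mA, 1 s) was given transcorneally via saline-soaked electrodes, and maximal hindlimb extension was required. Drug was given im at selected doses 2 h post-training. One hour later, entry latency to the dark side was recorded, with 60 s counted as retention. At least 75% of ECS controls had to be amnesic. Replicates were mostly not run.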

Rattus norvegicus [2] = assay: Compound was tested for its ability (% reversal in rats) to reverse electroconvulsive shock-induced amnesia in rodents at a dose of 0.032 (mg/kg) administered intramuscularly (im); procedure, shortened: as §1
Rattus norvegicus [3] = assay: Ability (% reversal in rats) to reverse electroconvulsive shock-induced amnesia in rodents at a dose of 0.10 (mg/kg) (following intramuscular dosing); procedure, shortened: as §1
Rattus norvegicus [4] = assay: Compound was tested for its ability (% reversal in rats) to reverse electroconvulsive shock-induced amnesia in rodents at a dose of 0.0001 (mg/kg) administered intramuscularly (im); procedure, shortened: as §1
Rattus norvegicus [5] = assay: Compound was tested for its ability (% reversal in rats) to reverse electroconvulsive shock-induced amnesia in rodents at a dose of 100 (mg/kg) administered intramuscularly (im); procedure, shortened: as §1
Rattus norvegicus [6] = assay: Compound was tested for its ability (% reversal in rats) to reverse electroconvulsive shock-induced amnesia in rodents at a dose of 1 (mg/kg) administered intramuscularly (im); procedure, shortened: as §1
Rattus norvegicus [7] = assay: Ability (% reversal in rats) to reverse electroconvulsive shock-induced amnesia in rodents at a dose of 0.010 (mg/kg) administered intramuscularly (im); procedure, shortened: as §1
Rattus norvegicus [8] = assay: Compound was tested for its ability (% reversal in rats) to reverse electroconvulsive shock-induced amnesia in rodents at a dose of 10 (mg/kg) administered intramuscularly (im); procedure, shortened: as §1
Rattus norvegicus [9] = assay: Compound was tested for its ability (% reversal in rats) to reverse electroconvulsive shock-induced amnesia in rodents at a dose of 1 (mg/kg) administered intramuscularly (im).; procedure, shortened: as §1
Rattus norvegicus [10] = assay: Compound was tested for its ability (% reversal in rats) to reverse electroconvulsive shock-induced amnesia in rodents at a dose of 0.10 (mg/kg) administered intramuscularly (im).; procedure, shortened: as §1
Rattus norvegicus [11] = assay: Compound was tested for its ability (% reversal in rats) to reverse electroconvulsive shock-induced amnesia in rodents at a dose of 0.010 (mg/kg) administered intramuscularly (im).; procedure, shortened: as §1
Rattus norvegicus [12] = assay: Compound was tested for its ability (% reversal in rats) to reverse electroconvulsive shock-induced amnesia in rodents at a dose of 0.0010 (mg/kg) administered intramuscularly (im).; procedure, shortened: as §1
Rattus norvegicus [13] = assay: Compound was tested for its ability (% reversal in rats) to reverse electroconvulsive shock-induced amnesia in rodents at a dose of 0.001 (mg/kg) administered intramuscularly (im); procedure, shortened: as §1
Rattus norvegicus [14] = assay: Compound was tested for its ability (% reversal in rats) to reverse electroconvulsive shock-induced amnesia in rodents at a dose of 100 (mg/kg) administered intramuscularly (im).; procedure, shortened: as §1
Rattus norvegicus [15] = assay: Compound was tested for its ability (% reversal in rats) to reverse electroconvulsive shock-induced amnesia in rodents at a dose of 1(mg/kg) administered intramuscularly (im); procedure, shortened: as §1
Rattus norvegicus [16] = assay: Compound was tested for its ability (% reversal in rats) to reverse electroconvulsive shock-induced amnesia in rodents at a dose of 0.1 (mg/kg) administered intramuscularly (im); procedure, shortened: as §1
Mus musculus [17] = assay: Compound was tested for its ability (% reversal in mice) to reverse electroconvulsive shock-induced amnesia in rodents at a dose of 0.1 (mg/kg) administered intramuscularly (im); procedure, shortened: as §1
Mus musculus [18] = assay: Compound was tested for its ability (% reversal in mice) to reverse electroconvulsive shock-induced amnesia in rodents at a dose of 1 (mg/kg) administered intramuscularly (im); procedure, shortened: as §1
Mus musculus [19] = assay: Compound was tested for its ability (% reversal in mice) to reverse electroconvulsive shock-induced amnesia in rodents at a dose of 10 (mg/kg) administered intramuscularly (im); procedure, shortened: as §1
Mus musculus [20] = assay: Compound was tested for its ability (% reversal in mice) to reverse electroconvulsive shock-induced amnesia in rodents at a dose of 100 (mg/kg) administered intramuscularly (im); procedure, shortened: as §1
Rattus norvegicus [21] = assay: Compound was tested for its ability (% reversal in rats) to reverse electroconvulsive shock-induced amnesia in rodents at a dose of 10 (mg/kg) administered intramuscularly (im).; procedure, shortened: as §1
Rattus norvegicus [22] = assay: Compound was tested for its ability (% reversal in rats) to reverse electroconvulsive shock-induced amnesia in rodents at a dose of 0.00010 (mg/kg) administered intramuscularly (im); procedure, shortened: as §1
Rattus norvegicus [23] = assay: Compound was tested for its ability (% reversal in rats) to reverse electroconvulsive shock-induced amnesia in rodents at a dose of 50 (mg/kg) administered intramuscularly (im); procedure, shortened: as §1
Mus musculus [24] = assay: Ability to reverse electroconvulsive shock-induced amnesia in rodents following 1 ug/kg i.m. administration.; procedure, shortened: as §1
Mus musculus [25] = assay: Ability to reverse electroconvulsive shock-induced amnesia in rodents following 0.01 mg/kg i.m. administration.; settings: route intramuscular; procedure, shortened: as §1
Mus musculus [26] = assay: Ability to reverse electroconvulsive shock-induced amnesia in rodents following 0.1 mg/kg i.m. administration.; settings: route intramuscular; procedure, shortened: as §1

| Structure (SMILES) | Reversal (Rattus norvegicus [1]) | Reversal (Rattus norvegicus [3]) | Reversal (Rattus norvegicus [5]) | Reversal (Rattus norvegicus [6]) | Reversal (Rattus norvegicus [7]) | Reversal (Rattus norvegicus [8]) | other results |
| --- | --- | --- | --- | --- | --- | --- | --- |
| CC(C)CC(CS(=O)(=O)CC(=O)O)NC(=O)C1CCCN1C(=O)OCc1ccccc1 (stereo unspecified) | 50% | 0% | – | – | – | – | Reversal (Rattus norvegicus [2]): 66% |
| CC(C)CC(N)CN1CC(=O)NC(CC(C)C)C1 (stereo unspecified) | 50% | 66% | 24% | 20% | 83% | 0% | Reversal (Rattus norvegicus [4]): 82% |
| CC(C)CC(CNCC(=O)O)NC(=O)C1CCC(=O)N1 (stereo unspecified) | 33% | 33% | 50% | – | 33% | 0% | Reversal (Rattus norvegicus [9]): 66% |
| CC(C)CC(/C=C/CC(N)=O)NC(=O)C1CCC(=O)N1 (stereo unspecified) | – | – | – | – | – | – | Reversal (Rattus norvegicus [10]): 44%; Reversal (Rattus norvegicus [11]): 0%; Reversal (Rattus norvegicus [12]): 11% |
| CC(C)CC1CN(C[C@H](CC(C)C)NC(=O)[C@@H]2CCCN2C(=O)OCc2ccccc2)CC(=O)N1 (stereo partly specified) | – | 50% | 80% | 0% | 17% | 0% | Reversal (Rattus norvegicus [13]): 17% |
| CC(C)C[C@@H](CNCC(N)=O)NC(=O)[C@@H]1CCCN1C(=O)OCc1ccccc1 | 43% | 43% | – | 0% | 43% | 0% | Reversal (Rattus norvegicus [14]): 0% |
| CC(C)CC(CNCC(=O)O)NCC1CCCN1C(=O)OCc1ccccc1 (stereo unspecified) | 0% | 14% | 40% | – | 20% | 0% | Reversal (Rattus norvegicus [15]): 10% |
| CC(C)CC(CSCC(=O)O)NC(=O)C1CC(=O)CN1C(=O)OCc1ccccc1 (stereo unspecified) | 17% | – | – | 100% | 50% | 80% | Reversal (Rattus norvegicus [16]): 83%; Reversal (Mus musculus [17]): 17%; Reversal (Mus musculus [18]): 17%; Reversal (Mus musculus [19]): 0% |
| O=C1COCC2CCCN12 (stereo unspecified) | 0% | 33% | – | – | 33% | – | Reversal (Mus musculus [20]): 63%; Reversal (Mus musculus [18]): 58%; Reversal (Mus musculus [19]): 77% |
| NC(=O)COCC(Cc1ccccc1)NC(=O)C1CCCN1C(=O)OCc1ccccc1 (stereo unspecified) | 11% | 0% | 25% | 25% | 11% | – | Reversal (Mus musculus [20]): 71%; Reversal (Mus musculus [18]): 20%; Reversal (Rattus norvegicus [21]): 42%; Reversal (Mus musculus [19]): 59% |
| CC(C)CC(CSCC(N)=O)NC(=O)C1CCCN1C(=O)OCc1ccccc1 (stereo unspecified) | 66% | 50% | – | – | – | – | Reversal (Rattus norvegicus [11]): 33%; Reversal (Rattus norvegicus [22]): 0% |
| CC(C)CC(NCC1CCCN1C(=O)OCc1ccccc1)C(=O)NCC(N)=O (stereo unspecified) | 11% | 0% | 60% | 80% | 0% | 60% | Reversal (Mus musculus [20]): 57%; Reversal (Mus musculus [18]): 85%; Reversal (Mus musculus [19]): 67% |
| Cc1ccc(S(=O)(=O)N2CCCC2CNC(CNCC(=O)O)CC(C)C)cc1 (stereo unspecified) | 0% | 40% | – | – | 0% | 80% | Reversal (Rattus norvegicus [9]): 20%; Reversal (Rattus norvegicus [23]): 0% |
| CC(C)CC(CSCC(=O)O)NC(=O)C1CCC(=O)N1C(=O)OCc1ccccc1 (stereo unspecified) | 33% | 0% | 0% | 0% | 33% | – | Reversal (Rattus norvegicus [21]): 0% |
| NC(=O)CNC(=O)[C@H](CCCCNC(=O)OCc1ccccc1)NC(=O)[C@@H]1CCCN1 (H-Pro-Lys(Cbz)-Gly-NH2) | 60% | 60% | – | – | – | – | Reversal (Mus musculus [24]): 66%; Reversal (Rattus norvegicus [11]): 40%; Reversal (Mus musculus [25]): 92%; Reversal (Mus musculus [26]): 100% |

Reference: ChEMBL document CHEMBL1123291, “Modified di- and tripeptides of the C-terminal portion of oxytocin and vasopressin as possible cognition activation agents” (1986)
